Calls of active or inactive are those of the source. No cut-off for these calls is given here.
How the values were obtained:
Epilachna [1] = assay: Antifeedant activity against third-instar larval stage of Epilachna paenulata infested cucurbita maxima leaves assessed as increase in larval mortality measured at 96 hr by no choice leaf disk assay; assay type: functional
Outline: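 Same no-choice setup (four third-instar larvae per dish, treated C. maxima leaves renewed every 48 h, six replicates, mortality scored every 24 h). LD50 derived by probit analysis of mortality at 96 h.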

Epilachna [2] = assay: Antifeedant activity against third-instar larval stage of Epilachna paenulata infested cucurbita maxima leaves assessed as larval mortality at 0.25 to 4 ug/cm2 measured after 24 hr by no choice leaf disk assay relative to untreated control; assay type: functional
Outline: (§1)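 No-choice test: four third-instar E. paenulata larvae per Petri dish fed C. maxima leaves (renewed every 48 h) with known amounts of compound or solvent applied by syringe. Six replicates per treatment, plus unfed starved controls. Leaf consumption, body weight and mortality recorded every 24 h.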

Epilachna [3] = assay: Antifeedant activity against third-instar larval stage of Epilachna paenulata infested cucurbita maxima leaves assessed as decrease in larval weight gain at 0.25 to 4 ug/cm2 measured after 144 hr by no choice leaf disk assay relative to untreated control; assay type: functional, organism-based; outline: as §1
Epilachna [4] = assay: Antifeedant activity against third-instar larval stage of Epilachna paenulata infested cucurbita maxima leaves assessed as decrease in larval weight gain at 1 to 4 ug/cm2 measured after 96 hr by no choice leaf disk assay relative to untreated control; assay type: functional, organism-based; outline: as §1
Epilachna [5] = assay: Antifeedant activity against third-instar larval stage of Epilachna paenulata infested cucurbita maxima leaves assessed as decrease in food consumption at 0.25 to 4 ug/cm2 measured after 6 days by no choice leaf disk assay relative to untreated control; assay type: functional, organism-based; outline: as §1
Epilachna [6] = assay: Antifeedant activity against third-instar larval stage of Epilachna paenulata infested cucurbita maxima leaves assessed as decrease in food consumption at 0.25 to 4 ug/cm2 measured after 24 hr by no choice leaf disk assay relative to untreated control; assay type: functional, organism-based; outline: as §1
Epilachna [7] = assay: Antifeedant activity against third-instar larval stage of Epilachna paenulata infested cucurbita maxima leaves assessed as feeding reduction after 24 hr by leaf disk choice assay; assay type: functional
Outline: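 Leaf-disk choice test: two C. maxima seedling cotyledons in a Petri dish under a glass disk with two 1 cm² holes. One third-instar larva placed equidistant from treated and solvent-control disks, fed 24 h. Area eaten estimated visually by quarters, always by the same operator. AI% = (1 − T/C) × 100; Wilcoxon signed paired rank test, α = 0.05.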

Epilachna [8] = assay: Antifeedant activity against third-instar larval stage of Epilachna paenulata infested cucurbita maxima leaves assessed as decrease in food consumption at 0.25 to 4 ug/cm2 measured after 48 hr by no choice leaf disk assay relative to untreated control; assay type: functional, organism-based; outline: as §1

Row | Compound | LD50 (Epilachna [1]) [microg/cm2] | mortality (Epilachna [2]) [%] | Activity (Epilachna [3]) | Activity (Epilachna [4]) | Activity (Epilachna [5]) | Activity (Epilachna [6]) | ED50 (Epilachna [7]) [microg/cm2] | Activity (Epilachna [8])
1 | CC(=O)O[C@@H]1C[C@H](O)[C@@]23COC(O)[C@]1(C)[C@@H]2C[C@@H](O)[C@]1(C)[C@@H]3[C@H](O)C(=O)[C@@]2(C)[C@H](c3ccoc3)C[C@H]3O[C@@]312 (stereo partly drawn) [MELIARTENIN] | 0.76 | 20 | Active | Active | Active | Active | 0.8 | –
2 | CC(=O)O[C@@H]1C[C@H](O)[C@@]23CO[C@@H](O)[C@]1(C)[C@@H]2C[C@@H](O)[C@]1(C)[C@@H]3C(=O)[C@H](OC(C)=O)[C@@]2(C)[C@H](c3ccoc3)C[C@H]3O[C@]321 [TOOSENDANIN] | – | – | – | – | – | – | 3.69 | –
3 | C/C=C(\C)C(=O)O[C@H]1C[C@@H](OC(C)=O)[C@@]2(C(=O)OC)CO[C@H]3[C@@H](O)[C@@](C)([C@]45O[C@@]4(C)[C@@H]4C[C@H]5O[C@@H]5OC=C[C@@]54O)[C@H]4[C@]1(CO[C@]4(O)C(=O)OC)[C@@H]32 [AZADIRACHTIN A] | 1.24 | – | – | – | Active | inactive | 0.72 | Active

Source: ChEMBL document CHEMBL3045749, “Antifeedant and insecticide properties of a limonoid from Melia azedarach (Meliaceae) with potential use for pest management” (2003)
